Measurements as given in ChEMBL document CHEMBL4020725, “Design and synthesis of novel xanthine derivatives as potent and selective A2B adenosine receptor antagonists for the treatment of chronic inflammatory airway diseases” (Eur J Med Chem, 2017).
≈ marks a conversion by molar mass, not a printed value. Calls of active or inactive are those of the source. No cut-off for these calls is given here.

Legend:
[1] = tested on: Liver; experiment: Metabolic stability in human liver microsomes; assay type: ADME, microsome
[2] = Half life in C57BL/6J mouse at 10 mg/kg, po; assay type: ADME, organism-based; conditions: in vivo
How it was run: (§1)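 Oral dosing at 10 mg/Kg in C57BL/6J mice. Vehicle is DMAC (10%), CrEL (10%), PEG300 (10%) in water, pH ~9, or, for one compound, DMSO (10%), CrEL (10%), PEG300 (10%) in water, pH ~7.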

[3] = target: T1, Adenosine receptor A2b (Homo sapiens, UniProt P29275); experiment: Antagonist activity at human adenosine A2B receptor expressed in HEK293 cells assessed as inhibition of NECA-induced increase in cAMP accumulation incubated for 15 mins followed by agonist treatment for 15 mins by HTRF assay; assay type: functional, cell-based
T1 sequence (P29275 whole entry): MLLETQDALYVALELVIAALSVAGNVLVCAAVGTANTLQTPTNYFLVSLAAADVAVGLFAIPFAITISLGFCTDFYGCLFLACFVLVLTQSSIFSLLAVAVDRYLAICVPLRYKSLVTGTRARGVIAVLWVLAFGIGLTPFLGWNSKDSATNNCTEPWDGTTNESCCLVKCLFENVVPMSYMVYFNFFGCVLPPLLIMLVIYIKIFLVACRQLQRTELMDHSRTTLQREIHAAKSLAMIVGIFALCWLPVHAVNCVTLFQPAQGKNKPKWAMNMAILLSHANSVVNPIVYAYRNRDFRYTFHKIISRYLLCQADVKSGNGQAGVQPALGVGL
How it was run: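 HEK-293 cells overexpressing human A2B, 24 h cultures, are pretreated with 1 U/mL ADA for 90 min at 37°C. Cells are harvested and preincubated with increasing compound concentrations for 15 min at room temperature in DMEM with ADA.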

[4] = tested on: P-gp; experiment: Substrate activity at P-gp (unknown origin) assessed as ratio of permeability from basolateral to apical side over apical to basolateral side; assay type: ADME; conditions: human, not told
[5] = Oral bioavailability in C57BL/6J mouse at 10 mg/kg; assay type: ADME, organism-based; conditions: in vivo; how it was run: as §1
[6] = tested on: Liver; experiment: Metabolic stability in mouse liver microsomes; assay type: ADME, microsome
[7] = Aqueous solubility of the compound at pH 7.4; assay type: physicochemical
How it was run: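 Aqueous solubility measured at pH 7.4.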

[8] = AUC (0 to t) in C57BL/6J mouse at 10 mg/kg, po; assay type: ADME, organism-based; conditions: in vivo; how it was run: as §1
[9] = tested on: Liver; experiment: Metabolic stability in rat liver microsomes; assay type: ADME, microsome
[10] = target: Adenosine receptor A2a (Homo sapiens) (UniProt P29274); experiment: Displacement of [3H]-ZM241385 from human adenosine A2A receptor expressed in HEK293 cell membranes at 0.1 uM after 90 mins relative to control
How it was run: (§2)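 Membranes from HEK-293 cells stably transfected with human A1, A2A or A3 receptor, pretreated with 1 U/ml ADA. Membranes are incubated 90 min at room temperature with gentle agitation. Tracer and buffer per receptor: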

[11] = target: T1, Adenosine receptor A2b; experiment: Displacement of [3H]-MRS-1754 from human adenosine A2B receptor expressed in HEK293 cell membranes after 90 mins; conditions: read-out: Ki
How it was run: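 Membranes from HEK-293 cells stably expressing human A2B, ADA-treated, incubated with 1.6 nM [3H]-MRS-1754 in 50 mM Tris pH 6.5, 5 mM MgCl2, 1 mM EDTA, 1 U/ml ADA. Incubation 90 min at room temperature. Filtration; nonspecific binding with 100 µM NECA. Eight compound concentrations, each in triplicate; Ki derived by fitting.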

[12] = target: T2, Adenosine receptor A3 (Homo sapiens) (UniProt P0DMS8); experiment: Displacement of [3H]-HEMADO from human adenosine A3 receptor expressed in HEK293 cell membranes at 1 uM after 90 mins relative to control; how it was run: as §2
T2 sequence (whole entry): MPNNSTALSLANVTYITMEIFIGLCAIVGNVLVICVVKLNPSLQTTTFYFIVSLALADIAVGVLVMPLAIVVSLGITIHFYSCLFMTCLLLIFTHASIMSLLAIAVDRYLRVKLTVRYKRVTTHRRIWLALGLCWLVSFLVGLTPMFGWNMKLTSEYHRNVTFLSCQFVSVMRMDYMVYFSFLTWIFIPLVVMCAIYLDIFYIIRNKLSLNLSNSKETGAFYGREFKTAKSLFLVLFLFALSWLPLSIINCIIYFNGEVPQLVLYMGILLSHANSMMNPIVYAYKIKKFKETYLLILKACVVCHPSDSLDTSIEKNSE

[13] = target: T1, Adenosine receptor A2b; experiment: Antagonist activity at human adenosine A2B receptor expressed in mouse NIH/3T3 cells assessed as inhibition of NECA-induced IL-6 release incubated for 15 mins followed by agonist treatment for 15 mins by HTRF assay; assay type: cell-based
[14] = Cmax in C57BL/6J mouse at 10 mg/kg, po; assay type: ADME, organism-based; parameters: dose 10 mg/kg, route oral; conditions: in vivo; how it was run: as §1
[15] = target: T3, Adenosine receptor A1 (Homo sapiens) (UniProt P30542); experiment: Displacement of [3H]-DPCPX from human adenosine A1 receptor expressed in HEK293 cell membranes at 0.1 uM after 90 mins relative to control; how it was run: as §2
T3 sequence (whole entry): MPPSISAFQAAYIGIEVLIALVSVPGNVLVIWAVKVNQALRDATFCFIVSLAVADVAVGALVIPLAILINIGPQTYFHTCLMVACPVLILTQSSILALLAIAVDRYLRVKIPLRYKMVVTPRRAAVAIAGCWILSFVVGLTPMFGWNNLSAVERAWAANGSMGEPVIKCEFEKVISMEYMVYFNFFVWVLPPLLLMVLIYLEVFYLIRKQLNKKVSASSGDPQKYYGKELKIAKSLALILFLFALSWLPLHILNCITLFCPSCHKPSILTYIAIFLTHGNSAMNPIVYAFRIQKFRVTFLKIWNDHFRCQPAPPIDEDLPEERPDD

[16] = target: Voltage-gated inwardly rectifying potassium channel KCNH2 (Homo sapiens, UniProt Q12809); experiment: Inhibition of human ERG
[17] = Inhibition of CYP450 (unknown origin); assay type: ADME, Homo sapiens
[18] = tested on: HepG2; experiment: Cytotoxicity against human HepG2 cells; assay type: cell-based
[19] = tested on: MDCK; experiment: Cytotoxicity against MDCK cells; assay type: cell-based; conditions: Canis lupus familiaris
[20] = tested on: Mus musculus; experiment: Antiinflammatory activity in […] allergic asthma mouse model assessed as inhibition of airway hyper-responsiveness at 3 mg/kg administered ip bid; assay type: functional, organism-based
[21] = tested on: Mus musculus; experiment: Antiinflammatory activity in ovalbumin-induced allergic asthma mouse model assessed as reduction in total cell count in bronchoalveolar lavage fluid at 3 mg/kg administered ip bid; assay type: functional, organism-based

Chain of Adenosine receptor A2a (Homo sapiens) (P29274 whole entry): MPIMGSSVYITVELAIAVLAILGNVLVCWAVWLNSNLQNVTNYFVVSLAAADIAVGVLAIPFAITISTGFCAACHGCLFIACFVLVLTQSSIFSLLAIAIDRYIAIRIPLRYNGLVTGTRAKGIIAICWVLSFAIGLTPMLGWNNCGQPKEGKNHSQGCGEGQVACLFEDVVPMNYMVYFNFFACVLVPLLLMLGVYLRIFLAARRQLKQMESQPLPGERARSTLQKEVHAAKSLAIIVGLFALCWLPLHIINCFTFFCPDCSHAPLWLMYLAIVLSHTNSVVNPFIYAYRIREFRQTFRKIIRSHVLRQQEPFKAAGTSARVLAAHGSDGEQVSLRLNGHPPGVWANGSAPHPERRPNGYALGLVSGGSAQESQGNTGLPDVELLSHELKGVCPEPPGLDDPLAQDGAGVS
Chain of Voltage-gated inwardly rectifying potassium channel KCNH2 (Q12809 whole entry): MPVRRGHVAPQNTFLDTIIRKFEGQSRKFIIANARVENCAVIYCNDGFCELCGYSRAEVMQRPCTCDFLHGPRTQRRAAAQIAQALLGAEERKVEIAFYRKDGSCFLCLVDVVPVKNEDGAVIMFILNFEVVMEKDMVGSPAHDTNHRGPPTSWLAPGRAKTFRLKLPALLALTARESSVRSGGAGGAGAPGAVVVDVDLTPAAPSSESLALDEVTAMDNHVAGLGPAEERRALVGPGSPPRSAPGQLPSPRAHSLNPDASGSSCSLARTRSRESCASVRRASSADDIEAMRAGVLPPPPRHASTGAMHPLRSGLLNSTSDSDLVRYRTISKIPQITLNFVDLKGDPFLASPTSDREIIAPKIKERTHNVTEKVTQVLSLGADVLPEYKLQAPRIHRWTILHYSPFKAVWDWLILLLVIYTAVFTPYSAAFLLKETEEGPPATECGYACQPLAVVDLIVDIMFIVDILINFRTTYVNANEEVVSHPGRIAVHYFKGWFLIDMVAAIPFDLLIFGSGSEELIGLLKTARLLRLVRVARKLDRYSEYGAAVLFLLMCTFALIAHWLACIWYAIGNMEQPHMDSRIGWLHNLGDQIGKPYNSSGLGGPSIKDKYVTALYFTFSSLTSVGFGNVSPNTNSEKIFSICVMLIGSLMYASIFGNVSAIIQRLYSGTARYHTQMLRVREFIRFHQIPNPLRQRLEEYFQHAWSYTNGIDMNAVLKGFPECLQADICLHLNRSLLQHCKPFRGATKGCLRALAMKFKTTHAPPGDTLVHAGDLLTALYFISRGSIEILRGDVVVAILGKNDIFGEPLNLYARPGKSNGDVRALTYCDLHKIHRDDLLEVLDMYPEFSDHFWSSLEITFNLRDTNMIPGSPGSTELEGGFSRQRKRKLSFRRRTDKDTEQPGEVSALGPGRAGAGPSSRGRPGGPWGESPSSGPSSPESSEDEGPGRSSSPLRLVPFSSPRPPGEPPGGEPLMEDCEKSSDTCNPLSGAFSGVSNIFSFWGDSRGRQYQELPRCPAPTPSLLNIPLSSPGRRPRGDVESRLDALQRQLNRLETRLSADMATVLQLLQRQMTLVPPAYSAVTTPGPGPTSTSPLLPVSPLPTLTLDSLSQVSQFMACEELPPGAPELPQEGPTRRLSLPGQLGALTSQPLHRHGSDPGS

Row | Compound | Stability [1] | half-life [2] | Ki [3] | bioavailability [5] | Stability [6] | solubility [7] | AUC(0-t) [8] | Stability [9] | inhibition [10] | Ki [11] | inhibition [12] | IC50 [13] | Cmax [14] | inhibition [15] | further results
1 | CCCn1c(=O)c2[nH]c(-c3cnn(CC#Cc4cccc(OC(F)(F)F)c4)c3)nc2n(CC)c1=O | Stable | 6.1 h | 8 nM | 76% | Stable | 21 µM (≈ 10.2 µg/mL) | 60 µM·h | Stable | 37% | 13 nM | 0% | 107 nM | 13 µM | 17% | IC50 [16]: > 25000 nM; IC50 [17]: > 10000 nM; IC50 [18]: > 100000 nM; IC50 [19]: > 100000 nM; inhibition [20]: Active; Activity [21]: Active
2 | C#CCn1cc(-c2nc3c([nH]2)c(=O)n(CCC)c(=O)n3CCC)cn1 | – | – | – | – | – | – | – | – | 69% | 62 nM | 32% | – | – | 56% | –
3 | CCCn1c(=O)c2[nH]c(-c3cnn(CC#Cc4ccc(C#N)cc4)c3)nc2n(CCC)c1=O | – | – | – | – | – | – | – | – | 29% | 14 nM | 14% | – | – | 14% | –
4 | CCCn1c(=O)c2[nH]c(-c3cnn(CC#CCN4CCCC4)c3)nc2n(CCC)c1=O | – | – | – | – | – | – | – | – | 67% | 120 nM | 59% | – | – | 66% | –

These reach a lower Ki [11]. Values come first.

Row | Stability [1] | half-life [2] | Ki [3] | bioavailability [5] | Stability [6] | solubility [7] | AUC(0-t) [8] | Stability [9] | inhibition [10] | Ki [11] | inhibition [12] | IC50 [13] | Cmax [14] | inhibition [15] | Compound | further results
5 | Stable | 1.8 h | 1.8 nM | 10% | Stable | 529 µM (≈ 244 µg/mL) | 2.2 µM·h | Stable | 32% | 5.3 nM | 0% | 2000 nM | 1.9 µM | 20% | CCCn1c(=O)c2[nH]c(-c3cnn(CC#Cc4cccc(C(=O)O)c4)c3)nc2n(CCC)c1=O | efflux ratio [4]: 12
6 | Stable | 5 h | 8.8 nM | 42% | Stable | < 6 µM | 67 µM·h | Stable | 27% | 3.6 nM | 6% | 90 nM | 6.6 µM | 39% | CCCn1c(=O)c2[nH]c(-c3cnn(CC#Cc4cccc(OC(F)(F)F)c4)c3)nc2n(CCC)c1=O | –
7 | – | – | – | – | – | – | – | – | 60% | 3 nM | 0% | – | – | 53% | CCCn1c(=O)[nH]c2nc(-c3cnn(CC#Cc4cccc(F)c4)c3)[nH]c2c1=O | –
8 | – | – | – | – | – | – | – | – | 55% | 1.6 nM | 0% | – | – | 77% | CCCn1c(=O)[nH]c2nc(-c3cnn(CC#Cc4ccc(F)cc4)c3)[nH]c2c1=O | –
